Experimental data from ChEMBL document CHEMBL4715828, “Identification of N-benzyltetrahydroisoquinolines as novel anti-neuroinflammatory agents” (2018).
Active and inactive are the calls of the source. The calls are words filed in the database; no cut-off is given here.

Key:
BV-2 [1] = experiment: Anti-neuroinflammatory activity in mouse BV2 cells assessed as inhibition of LPS-induced TNF-alpha production by measuring TNF-alpha level at 50 uM preincubated for 1 hr followed by LPS stimulation and measured after 24 hrs by ELISA (reference value: 100 +/- 0%); format: functional; conditions: time 25 hrs
In short: (§1)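 BV2 murine microglia in DMEM:F-12 (1:1) with 10% heat-inactivated FBS and penicillin/streptomycin, 5% CO2, seeded at 5 x 10^5 cells/mL in 12-well plates and attached overnight. Compound in DMSO (0.1% v/v final) added 1 h before LPS (E. coli O55:B5, 100 ng/mL) for 24 h. Medium centrifuged, then assayed by ELISA. Values are % of LPS, mean ± SEM, three experiments.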

Microglia [2] = experiment: Anti-neuroinflammatory activity in primary mouse microglia cells assessed as reduction in LPS-induced IL-12p40 mRNA expression at 100 uM preincubated for 1 hr followed by LPS treatment for 4 hrs by qPCR analysis; format: functional, cell-based; conditions: time 5.0 hrs
In short: (§2)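 Primary microglia come from cortical cells of 1-2-day neonatal mice, grown in DMEM/F12 with 10% FBS and 2 mM glutamine, plus 5 ng/ml GM-CSF from day 3. Cells shaken off at day 13-14, plated at 5 x 10^5 cells/mL and attached overnight. Compound given 1 h before LPS 100 ng/mL for 2 or 4 h, then RNA extracted and qPCR run. Mean ± SEM, three experiments.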

Microglia [3] = experiment: Anti-neuroinflammatory activity in primary mouse microglia cells assessed as reduction in LPS-induced IL-23p19 mRNA expression at 100 uM preincubated for 1 hr followed by LPS treatment for 4 hrs by qPCR analysis; format: functional, cell-based; conditions: time 5.0 hrs; in short: as §2
BV-2 [4] = experiment: Anti-neuroinflammatory activity in mouse BV2 cells assessed as inhibition of LPS-induced TNF-alpha production preincubated for 1 hr followed by LPS treatment and measured after 24 hrs by ELISA; format: functional, cell-based; conditions: dose 12-50 µM, time 25.0 hrs; in short: as §1
Microglia [5] = experiment: Anti-neuroinflammatory activity in primary mouse microglia cells assessed as reduction in LPS-induced IL-1beta mRNA expression at 100 uM preincubated for 1 hr followed by LPS treatment for 2 hrs by qPCR analysis; format: functional, cell-based; conditions: time 3.0 hrs; in short: as §2
Microglia [6] = experiment: Anti-neuroinflammatory activity in primary mouse microglia cells assessed as reduction in LPS-induced TNF mRNA expression at 100 uM preincubated for 1 hr followed by LPS treatment for 4 hrs by qPCR analysis; format: functional, cell-based; conditions: time 5.0 hrs; in short: as §2
Microglia [7] = experiment: Anti-neuroinflammatory activity in primary mouse microglia cells assessed as reduction in LPS-induced IL-23p19 mRNA expression at 100 uM preincubated for 1 hr followed by LPS treatment for 2 hrs by qPCR analysis; format: functional, cell-based; conditions: time 3.0 hrs; in short: as §2
Microglia [8] = experiment: Anti-neuroinflammatory activity in primary mouse microglia cells assessed as reduction in LPS-induced IL6 mRNA expression at 100 uM preincubated for 1 hr followed by LPS treatment for 4 hrs by qPCR analysis; format: functional, cell-based; conditions: time 5.0 hrs; in short: as §2
Microglia [9] = experiment: Anti-neuroinflammatory activity in primary mouse microglia cells assessed as reduction in LPS-induced TNF mRNA expression at 100 uM preincubated for 1 hr followed by LPS treatment for 2 hrs by qPCR analysis; format: functional, cell-based; conditions: time 3.0 hrs; in short: as §2
BV-2 [10] = experiment: Anti-neuroinflammatory activity in mouse BV2 cells assessed as inhibition of LPS-induced IL-6 production preincubated for 1 hr followed by LPS treatment and measured after 24 hrs by ELISA; format: functional, cell-based; conditions: dose 25-50 µM, time 25.0 hrs; in short: as §1
Microglia [11] = experiment: Anti-neuroinflammatory activity in primary mouse microglia cells assessed as reduction in LPS-induced IL6 mRNA expression at 100 uM preincubated for 1 hr followed by LPS treatment for 2 hrs by qPCR analysis; format: functional, cell-based; conditions: time 3.0 hrs; in short: as §2
Microglia [12] = experiment: Anti-neuroinflammatory activity in primary mouse microglia cells assessed as reduction in LPS-induced GM-CSF mRNA expression at 100 uM preincubated for 1 hr followed by LPS treatment for 2 hrs by qPCR analysis; format: functional, cell-based; conditions: time 3.0 hrs; in short: as §2
Microglia [13] = experiment: Anti-neuroinflammatory activity in primary mouse microglia cells assessed as reduction in LPS-induced GM-CSF mRNA expression at 100 uM preincubated for 1 hr followed by LPS treatment for 4 hrs by qPCR analysis; format: functional, cell-based; conditions: time 5.0 hrs; in short: as §2
Microglia [14] = experiment: Anti-neuroinflammatory activity in primary mouse microglia cells assessed as reduction in LPS-induced IL-12p40 mRNA expression at 100 uM preincubated for 1 hr followed by LPS treatment for 2 hrs by qPCR analysis; format: functional, cell-based; conditions: time 3.0 hrs; in short: as §2
Microglia [15] = experiment: Anti-neuroinflammatory activity in primary mouse microglia cells assessed as reduction in LPS-induced IL-1beta mRNA expression at 100 uM preincubated for 1 hr followed by LPS treatment for 4 hrs by qPCR analysis; format: functional, cell-based; conditions: time 5.0 hrs; in short: as §2
Microglia [16] = experiment: Anti-neuroinflammatory activity in primary mouse microglia cells assessed as reduction in LPS-induced IL-12p35 mRNA expression at 100 uM preincubated for 1 hr followed by LPS treatment for 2 hrs by qPCR analysis; format: functional, cell-based; conditions: time 3.0 hrs; in short: as §2
BV-2 [17] = experiment: Anti-neuroinflammatory activity in mouse BV2 cells assessed as inhibition of LPS-induced nitrite production preincubated for 1 hr followed by LPS treatment and measured after 24 hrs by Griess assay; format: functional, cell-based; conditions: dose 6-50 µM, time 25.0 hrs
In short: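 BV2 cells seeded at 5 x 10^5 cells/mL in 12-well plates and attached overnight. Compound (0.1% v/v DMSO final) given 1 h before LPS 100 ng/mL for 24 h. Medium centrifuged to remove floating cells, then nitrite read by Griess kit. Mean ± SEM from three experiments.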

Microglia [18] = experiment: Anti-neuroinflammatory activity in primary mouse microglia cells assessed as reduction in LPS-induced IL-12p35 mRNA expression at 100 uM preincubated for 1 hr followed by LPS treatment for 4 hrs by qPCR analysis; format: functional, cell-based; conditions: time 5.0 hrs; in short: as §2
BV-2 [19] = experiment: Anti-neuroinflammatory activity in mouse BV2 cells assessed as inhibition of LPS-induced TNF-alpha production by measuring TNF-alpha level at 1 uM preincubated for 1 hr followed by LPS stimulation and measured after 24 hrs by ELISA (reference value: 100 +/- 0%); format: functional; design: scale not given: the % may be the effect or the level left; conditions: time 25 hrs; in short: as §1

Row | Structure (SMILES) | TNF-alpha level (% of LPS control) (BV-2 [1]) [%] | further results
1 | Cc1cccc(C)c1CN1CCc2cc3c(cc2C1)OCO3 | 101 | 
2 | COc1ccc(CC2c3cc4c(cc3CC[N+]2(C)C)OCO4)cc1OC.[I-] (centres undefined) | 97 | 
3 | Clc1cccc(Cl)c1CN1CCc2cc3c(cc2C1)OCO3 | 107 | 
4 | COc1ccc(CN2CCc3cc4c(cc3C2)OCO4)c(OC)c1 | 103 | 
5 | COc1ccc(CN2CCc3cc4c(cc3C2)OCO4)cc1 | 88 | 
6 | COc1ccc2c(c1)CCN(Cc1c(OC)cccc1OC)C2 | 64 | 
7 | COc1ccc(CC2c3cc4c(cc3CCN2C)OCO4)cc1OC (centres undefined) | 77 | 
8 | COc1ccc2c(c1)CN(Cc1c(OC)cccc1OC)CC2 | 82 | 
9 | COc1ccc2c(c1OC)C[N+]1(Cc3ccccc3)CCc3cc4c(cc3C1C2)OCO4.[Br-] (centres undefined) | 22 | 
10 | COc1ccc2c(c1OC)CN1CCc3cc4c(cc3C1C2)OCO4 (centres undefined) [TETRAHYDROBERBERINE] | 45 | 
11 | COc1cccc(CN2CCc3ccccc3C2)c1OC | 95 | 
12 | COc1cccc(OC)c1CN1CCc2ccccc2C1 | 78 | 
13 | COc1cccc(OC)c1C(=O)N1CCc2cc3c(cc2C1)OCO3 | 73 | 
14 | c1ccc(CN2CCc3cc4c(cc3C2)OCO4)cc1 | 90 | 
15 | COc1cccc(OC)c1CN1CCc2cc3c(cc2C1)OCO3 | 39 | Activity (Microglia [2]): inactive; Activity (Microglia [3]): Active; Activity (BV-2 [4]): Dose-dependent effect; Activity (Microglia [5]): Active; Activity (Microglia [6]): inactive; Activity (Microglia [7]): Active; Activity (Microglia [8]): Active; Activity (Microglia [9]): inactive; Activity (BV-2 [10]): Dose-dependent effect; Activity (Microglia [11]): Active; Activity (Microglia [12]): Active; Activity (Microglia [13]): Active; Activity (Microglia [14]): inactive; Activity (Microglia [15]): Active; Activity (Microglia [16]): Active; Activity (BV-2 [17]): Dose-dependent effect; Activity (Microglia [18]): Active
16 | COc1cccc(CN2CCc3cc4c(cc3C2)OCO4)c1OC | 61 | 
17 | FC(F)(F)c1ccc(CN2CCc3cc4c(cc3C2)OCO4)cc1 | 102 | 
18 | COc1ccc2cc3[n+](cc2c1OC)CCc1cc2c(cc1-3)OCO2.[Cl-] [BERBERINE CHLORIDE] |  | Activity (BV-2 [19]): 25%
19 | COc1ccccc1CN1CCc2cc3c(cc2C1)OCO3 | 78 | 
20 | COc1ccc(CC2NCCc3cc4c(cc32)OCO4)cc1OC (centres undefined) | 77 | 
21 | COc1cccc(CN2CCc3cc4c(cc3C2)OCO4)c1 | 78 | 
22 | COc1cc(CN2CCc3cc4c(cc3C2)OCO4)cc(OC)c1 | 89 | 
